dFosB activator – activators of mouse delta FosB homodimer; P13346; AID 493131; activation, % at 25 µM; purified delta FosB, TAMRA-CDK5 oligo fluorescence polarization; percent of positive-control signal above neutral wells; 340,000 tested, 0.99% active;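 active means mean activation above about 17%, with every replicate also reaching it, limit read from the data, passing the limit was not always enough; inconclusive means only one of the two conditions met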
CAL PDZ FP-1 – blocks peptide binding to human CAL PDZ domain. Q9HD26. purified CAL PDZ, TMR-peptide fluorescence polarization, 1 h. inhibition, % at 20 µM. 330,000 tested, 0.02% active. AID 504414;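 active means highest replicate inhibition of at least 40%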
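Material – purified CerCALP PDZ construct · Detection – FP readout, S and P plane fluorescence · Measure – percent inhibition from loss of millipolarization · Controls – unlabelled peptide for full inhibition, DMSO wells as neutral · Probe or stimulus – TMR-labelled reporter peptide T*-PRC34 bound in PDZ groove · Times – 1 h at RT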
SR-BI HDL uptake – blocks mouse SR-BI lipid uptake from DiI-HDL; Q61009; ldlA[mSR-BI] CHO cells, DiI-HDL uptake fluorescence, 3 h; inhibition, % at 12.5 µM; 320,000 tested, 0.96% active;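 active means mean replicate inhibition of at least 70% and a set share of replicates each scoring 70 or more; inconclusive means meets just one of the two criteria; inactive means fails both criteria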
Target sequence (Q61009 whole entry, looked up): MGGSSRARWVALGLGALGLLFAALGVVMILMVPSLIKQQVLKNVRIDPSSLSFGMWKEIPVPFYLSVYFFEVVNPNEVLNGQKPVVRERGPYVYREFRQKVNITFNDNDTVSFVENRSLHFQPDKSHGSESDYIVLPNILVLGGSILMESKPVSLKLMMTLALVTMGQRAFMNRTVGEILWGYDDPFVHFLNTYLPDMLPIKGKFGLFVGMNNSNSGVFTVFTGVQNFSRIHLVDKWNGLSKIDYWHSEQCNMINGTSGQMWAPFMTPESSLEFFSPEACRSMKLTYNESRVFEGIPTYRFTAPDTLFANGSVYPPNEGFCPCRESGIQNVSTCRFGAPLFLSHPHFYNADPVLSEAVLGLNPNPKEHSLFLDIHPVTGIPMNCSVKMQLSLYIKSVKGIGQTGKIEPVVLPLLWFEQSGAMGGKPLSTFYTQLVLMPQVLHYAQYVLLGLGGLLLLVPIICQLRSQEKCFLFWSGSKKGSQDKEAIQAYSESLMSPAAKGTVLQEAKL
SR-BI uptake up – activators of SR-BI mediated HDL lipid uptake; activation, % at 12.5 µM; AID 504775; CHO ldlA[mSR-BI] cells, DiI-HDL uptake fluorescence, 3 h; 100 = double the neutral-control signal; 320,000 tested, 0.096% active;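 active means mean replicate activation of at least 60% and every replicate at or above 60%; inconclusive means mean or all-replicate condition met, but not both; inactive means mean below 60% and not all replicates reaching 60%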
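system = CHO ldlA[mSR-BI] cells, LDL receptor-null, SR-BI overexpressing | medium = Ham's F12 with 0.5% BSA, HEPES 25 mM, pH 7.4 | probe or stimulus = DiI-HDL 10 µg/mL | compound dosing = single-point compound dose | incubation = compound exposure 3 h, 37 °C | technique = DiI fluorescence, bottom read | read-out = cell-associated DiI fluorescence as measure of HDL uptake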
CAL PDZ FP-2 – blocks peptide binding to the human CAL PDZ domain; Q9HD26; purified CAL PDZ, TMR-peptide fluorescence polarization, 1 h; inhibition, % at 24.9 µM; 300,000 tested, 0.92% active;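 active means mean inhibition of at least 30% with at least half of replicates also reaching 30%; inconclusive means no clear call, values can overlap the other calls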
Large screens that a line does not name were inactive. Most compounds without a hit are left out; they make up all but 2.8% or so of the library.

Cc1cccc2sc(NC(=O)c3cc(S(=O)(=O)N(C)C)ccc3N3CCCC3)nc12	SR-BI HDL uptake 76
NC(=O)c1cc(Cc2ccccc2)sc1NC(=O)c1ccco1	dFosB activator 75
CCOc1ccc(CC(=O)NCC(=O)NCc2cc(=O)n(C)c(=O)n2C)cc1	none
Cc1noc(C)c1C(=O)OCC(=O)NCCc1ccccc1	CAL PDZ FP-2 84.1
COc1ccc(C(=O)N/C(=C\c2cn(C)c3ccccc23)C(=O)N2CCN(C)CC2)cc1OC	none
O=C(O)C1Nc2ccc(C(F)(F)F)cc2C2OCCC12 (stereo not drawn)	none
CC(C)Cc1nccs1	none
COc1cc(C)ccc1S(=O)(=O)N1CCN(C23CC4CC(CC(C4)C2)C3)CC1	SR-BI HDL uptake 77 (no result: CAL PDZ FP-1)
Cc1ccccc1OCCn1cc(/C=C(\C#N)C(=O)NCc2ccco2)c2ccccc21	dFosB activator inconclusive
CC(CC(=O)N(C)CC(=O)Nc1ccc(N2CCOCC2)cc1)c1ccccc1 (stereo not drawn)	none
CCCCCC(=O)Nc1nc(C)c(-c2csc(Nc3cc(OC)ccc3OC)n2)s1	SR-BI HDL uptake 99
C/C(=N/NC(=O)c1cc(-c2ccccc2)nc2c(Cl)cccc12)c1cccnc1	none
O/N=C(/c1ccccc1)c1cc2cc(Br)cc(Br)c2o1	dFosB activator inconclusive
COc1ccc(C2=Nc3cccc4cccc(c34)N2)cc1	dFosB activator 54.6
COc1cc(NC(=O)c2ccc(OCc3c(C)noc3C)c(OC)c2)cc(OC)c1	SR-BI HDL uptake 86
COC(=O)c1cc(C(=O)Nc2nc3ccccc3[nH]2)cc([N+](=O)[O-])c1	SR-BI HDL uptake 79.8
CCN(CC)CCOC(=O)c1ccc(N/C=C(/C#N)c2nc(-c3ccc(OC)c(OC)c3)cs2)cc1	dFosB activator 165
Cc1c(/C=C/C(=O)c2ccc(C(C)C)cc2)cnn1C	none
COc1ccc(NC(=O)c2cc(-c3ccncc3)nc3ccc(Br)cc23)cc1OC	SR-BI HDL uptake 83
COCCN(C(=O)Nc1ccc(OC)cc1OC)C1CCN(C(C)=O)CC1	SR-BI HDL uptake 79.6 (no result: SR-BI uptake up)
NCC(O)COCCC12CC3CC(CC(C3)C1)C2 (stereo not drawn)	CAL PDZ FP-2 39
Cc1cccc(N2C(=O)CC(SC(=Nc3ccccc3)Nc3ccccc3)C2=O)c1 (stereo not drawn)	SR-BI HDL uptake 74.3
Cc1ccc(/C=C/c2nc3ccccc3s2)s1	SR-BI HDL uptake 101.3
CN(C)CCN(C(=O)c1cccs1)c1nc2cc3c(cc2s1)OCCO3	CAL PDZ FP-2 41
COCCOC(=O)c1[nH]c2c(c1C)C(=O)CC(c1cc(OC)c(OC)c(OC)c1)C2 (stereo not drawn)	none
CCOC(=O)C1(Cc2cccc(F)c2)CCN(C(=O)C2CCOCC2)CC1	none
O=C(NC1CCCC1)C(c1ccncc1)N(CC1CCCO1)C(=O)Cn1nnc(-c2cccs2)n1 (stereo not drawn)	CAL PDZ FP-2 32
CCCCC(=O)Nc1ccc2c(c1)oc1ccccc12	CAL PDZ FP-2 55.6
Nc1cccc(C2=Nc3cccc4cccc(c34)N2)c1	dFosB activator inconclusive
CCOc1ccccc1N=Nc1c(C)[nH]n(C(N)=S)c1=O	CAL PDZ FP-2 37.3 (no result: CAL PDZ FP-1)
Cc1cc2[nH]c(=S)[nH]c2cc1C	SR-BI HDL uptake 73
O=C(/C=C/NNC(=O)c1ccccc1)c1ccc([N+](=O)[O-])cc1	SR-BI HDL uptake 123
O=C(NCC(=O)N1CCN(c2ccccc2)CC1)c1ccccc1	none
Cc1ccc(S(=O)(=O)CCC(=O)OCC(=O)N(Cc2ccccc2)C(C)C)cc1	none
N#Cc1ccc(OCC(=O)Nc2ccc(N3CCCC3)cc2)cc1	none
COc1cc(OC)cc(C(=O)NNC(=S)NC(=O)c2cccnc2)c1	CAL PDZ FP-2 60.8
O=C(CC1C(=O)NCCN1Cc1ccccc1C(F)(F)F)NC1CCCCC1 (stereo not drawn)	none
COc1ccc(Nc2nc(-c3sc(C)nc3C)cs2)c(OC)c1	none
C=CCn1c(SCc2ccc(F)cc2)nnc1-c1sc2nc(C)cc(C)c2c1N	none (no result: CAL PDZ FP-2)
COc1ccc(CC(=O)Nc2cccc(-c3nnc(-c4ccco4)o3)c2)cc1	dFosB activator 67
CCC1CCCCN1S(=O)(=O)c1ccc(C(=O)N(CCCN(C)C)c2nc3cc4c(cc3s2)OCO4)cc1 (stereo not drawn)	dFosB activator 24
Cc1c(C(=O)c2ccc(N(C)C)cc2)c2ccccn2c1CCC#N	SR-BI HDL uptake 73
CCNc1nc(NCC)n2c(SCC(=O)Nc3ccc(C)c(C)c3)nnc2n1	none
O=C(CSc1ncn[nH]1)CSc1ncn[nH]1	none
CCCCCCn1cc(C(=O)O)c(=O)c2cc(F)c(N3CCN(C)CC3)cc21	CAL PDZ FP-2 30
CCOC(=O)C1CCN(c2ccc(-c3cccs3)nn2)CC1	CAL PDZ FP-2 93.2 (no result: CAL PDZ FP-1)
Cc1[nH]c(=O)n(C(C)C)c(=O)c1Br	none
CC(C)(C)c1nnc(N/N=C/c2cc(Br)ccc2O)n(N)c1=O	SR-BI HDL uptake 115 (no result: CAL PDZ FP-2)
COc1cccc2cc(-c3ccnc(N)n3)oc12	CAL PDZ FP-2 77
C(=NN=C(NN=Cc1cccs1)NN=Cc1cccs1)c1cccs1	dFosB activator 21
Cc1cccc(-c2nc(N)nc(N)n2)c1	CAL PDZ FP-2 34
COc1ccc(/C=N/Nc2ccc([N+](=O)[O-])cc2)cc1Cn1cc([N+](=O)[O-])cn1	SR-BI HDL uptake 95
N=c1c(S(=O)(=O)c2ccc(Cl)cc2)cc2c(=O)n3ccccc3nc2n1C1CCCCC1	none
O=C(NNC(=O)c1ccc2ccccc2c1O)c1cccs1	SR-BI HDL uptake 106
O=C(O)CCC(=O)N1CCc2cc(S(=O)(=O)NCc3ccc(Cl)cc3)ccc21	none (no result: CAL PDZ FP-2)
CC(CNC(=O)CN(C)CC(=O)Nc1ccccc1Br)c1ccccc1 (stereo not drawn)	none
O=C(CNS(=O)(=O)c1ccccc1)Nc1cccc([N+](=O)[O-])c1	none
O=C(/C(N=Nc1cccc(C(F)(F)F)c1)=C(/O)c1cccs1)C(F)(F)F	CAL PDZ FP-2 68.3
Cn1c(C(=O)N2CCCC(C(=O)NCc3cccs3)C2)cc2sccc21 (stereo not drawn)	none
COC(=O)c1cn(C(=O)/C=C/c2ccc(OC)c(OC)c2)c2ccccc12	SR-BI HDL uptake 93
Cc1cc(NS(=O)(=O)c2ccc(NC(=O)COc3ccc(C#N)cc3)cc2)nc(C)n1	none (no result: CAL PDZ FP-2)
CC(=O)Nc1ccc(S(=O)(=O)Oc2ccc(/C=C3\SC(N)=NC3=O)cc2)cc1	dFosB activator 130
O=C1NC(=O)C2(CCCc3ccccc32)N1 (stereo not drawn)	none
COc1ccc(-n2c(SCC(=O)Nc3cc(C)on3)nc3c(c2=O)SCC3)cc1	none
Cc1ccc(S(=O)(=O)N2CCOCC2)cc1C(=O)N1CCN(c2ncccn2)CC1	CAL PDZ FP-2 50.8
O=C(Cc1ccc(Cl)cc1)N1CCc2ccccc2C1	SR-BI uptake up 449 (no result: CAL PDZ FP-2)
COC(=O)c1cn(C(=O)OC)c2ccccc12	none

Screening data from PubChem BioAssay.
